Data: ChEMBL document CHEMBL1147382, “Cytotoxic constituents from Hyptis verticillata” (J Nat Prod, 1993)
≈ marks a conversion by molar mass, not a printed value.

Experiments:
[1] = Antimitotic activity in rat ASK cells assessed as reversal of astrocyte formation at 0.16 ug/mL; assay type: functional
How it was run: (§1)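 Cultured rat glioma (ASK) cells were used, following Swanson et al. The antimitotic read-out was the dose giving 100% reversal of astrocyte conversion. Pure lignans were tested across a range of concentrations.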

[2] = Antimitotic activity in rat ASK cells assessed as reversal of astrocyte formation at 4 ug/mL; assay type: functional; how it was run: as §1
Lu1 = assay: Cytotoxicity against human Lu1 cells; assay type: functional; conditions: read-out: ED50 (the source's name)
[3] = Cytotoxicity against human BC1 cells; assay type: functional; conditions: read-out: ED50 (the source's name)
[4] = Antimitotic activity in rat ASK cells assessed as reversal of astrocyte formation at 20 ug/mL; assay type: functional; how it was run: as §1
[5] = Antimitotic activity in rat ASK cells assessed as reversal of astrocyte formation at 100 ug/mL; assay type: functional; how it was run: as §1
[6] = Antimitotic activity in rat ASK cells assessed as reversal of astrocyte formation at 0.8 ug/mL; assay type: functional; how it was run: as §1
KB = assay: Cytotoxicity against human KB cells; assay type: functional; conditions: read-out: ED50 (the source's name)
LNCaP = assay: Cytotoxicity against human LNCAP cells; assay type: functional; conditions: read-out: ED50 (the source's name)
[7] = Cytotoxicity against human KBV1 cells; assay type: functional; conditions: KB-V1, read-out: ED50 (the source's name)
[8] = Antimitotic activity in rat ASK cells assessed as reversal of astrocyte formation at 0.032 ug/mL; assay type: functional; how it was run: as §1
A-431 = assay: Cytotoxicity against human A431 cells; assay type: functional; conditions: read-out: ED50 (the source's name)
[9] = Cytotoxicity against human U373 cells; assay type: functional, U-373MG ATCC; conditions: U373 MG, read-out: ED50 (the source's name)
HT = assay: Cytotoxicity against human HT cells; assay type: functional; conditions: read-out: ED50 (the source's name)
ZR-75-1 = assay: Cytotoxicity against human ZR-75-1 cells; assay type: functional; conditions: read-out: ED50 (the source's name)
P388 = assay: Cytotoxicity in mouse P388 cells; assay type: functional; conditions: read-out: ED50 (the source's name)
Col2 = assay: Cytotoxicity against human Col2 cells; assay type: functional; conditions: read-out: ED50 (the source's name)
[10] = Antimitotic activity in rat ASK cells assessed as reversal of astrocyte formation at 0.0064 ug/mL; assay type: functional; how it was run: as §1
[11] = Toxicity in brine shrimp; assay type: organism-based; conditions: artemia, in vivo
[12] = Antimitotic activity in rat ASK cells assessed as reversal of astrocyte formation at 0.00128 ug/mL; assay type: functional
How it was run: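 Cultured rat glioma (ASK) cells, run essentially by a previously published astrocyte-formation procedure. Antimitotic potential is scored as the dose needed to give 100% reversal of astrocyte conversion.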

Structure (SMILES)	Activity [1] [%]	Activity [2] [%]	EC50 (Lu1) [mg/L]	EC50 [3] [mg/L]	Activity [4] [%]	Activity [5] [%]	Activity [6] [%]	EC50 (KB) [mg/L]	EC50 (LNCaP) [mg/L]	EC50 [7] [mg/L]	Activity [8] [%]	EC50 (A-431) [mg/L]	EC50 [9] [mg/L]	EC50 (HT) [mg/L]	EC50 (ZR-75-1) [mg/L]	EC50 (P388) [mg/L]	EC50 (Col2) [mg/L]	Activity [10] [%]	LC50 [11] [mg/L]	Activity [12] [%]
COc1cc([C@@H]2c3cc4c(cc3C[C@H]3COC(=O)[C@@H]32)OCO4)cc(OC)c1OC [DESOXYPODOPHYLLOTOXIN]	100	100	0.002 (≈ 0.00502 µM)	0.001 (≈ 0.00251 µM)	100	100	100	0.05 (≈ 0.125 µM)	0.01 (≈ 0.0251 µM)	0.06 (≈ 0.151 µM)	100	4.3 (≈ 10.8 µM)	0.001 (≈ 0.00251 µM)	0.003 (≈ 0.00753 µM)	2 (≈ 5.02 µM)	0.002 (≈ 0.00502 µM)	0.01 (≈ 0.0251 µM)	0	–	–
COc1cc([C@@H]2c3cc4c(cc3[C@H](O)[C@H]3COC(=O)[C@H]23)OCO4)cc(OC)c1OC [PODOFILOX]	100	100	0.008 (≈ 0.0193 µM)	0.03 (≈ 0.0724 µM)	100	100	100	0.08 (≈ 0.193 µM)	0.04 (≈ 0.0965 µM)	0.06 (≈ 0.145 µM)	100	0.03 (≈ 0.0724 µM)	0.004 (≈ 0.00965 µM)	0.003 (≈ 0.00724 µM)	0.4 (≈ 0.965 µM)	0.003 (≈ 0.00724 µM)	0.005 (≈ 0.0121 µM)	0	0.2 (≈ 0.483 µM)	–
COc1cc(-c2c3c(cc4c(OC)c5c(cc24)OCO5)COC3=O)cc(OC)c1OC	0	100	4.3 (≈ 10.1 µM)	2.9 (≈ 6.83 µM)	100	100	0	2.2 (≈ 5.18 µM)	3.2 (≈ 7.54 µM)	4.2 (≈ 9.9 µM)	0	> 20	5.9 (≈ 13.9 µM)	3.4 (≈ 8.01 µM)	> 20	1.8 (≈ 4.24 µM)	3.2 (≈ 7.54 µM)	0	435 (≈ 1020 µM)	–
COc1cc2c(c(OC)c1OC)-c1ccc(OC)c(=O)cc1[C@@H](NC(C)=O)CC2 [COLCHICINE]	0	100	–	–	100	100	70	–	–	–	0	–	–	–	–	–	–	0	–	0
COc1cc(-c2c3c(c(O)c4cc5c(cc24)OCO5)COC3=O)cc(OC)c1OC [DEHYDROPODOPHYLLOTOXIN]	0	0	10.6 (≈ 25.8 µM)	15.2 (≈ 37 µM)	100	100	0	5 (≈ 12.2 µM)	11.7 (≈ 28.5 µM)	13 (≈ 31.7 µM)	0	> 20	> 20	9.7 (≈ 23.6 µM)	> 20	> 5	8.9 (≈ 21.7 µM)	0	255 (≈ 621 µM)	–
COc1cc(-c2c3c(c(O)c4c(OC)c5c(cc24)OCO5)COC3=O)cc(OC)c1OC	0	0	11.7 (≈ 26.6 µM)	7.6 (≈ 17.3 µM)	100	100	0	6 (≈ 13.6 µM)	11.6 (≈ 26.3 µM)	8.7 (≈ 19.8 µM)	0	6.2 (≈ 14.1 µM)	16.3 (≈ 37 µM)	15.6 (≈ 35.4 µM)	> 20	4 (≈ 9.08 µM)	12.8 (≈ 29.1 µM)	0	> 500	–
COc1cc(-c2c3c(cc4cc5c(cc24)OCO5)COC3=O)cc(OC)c1OC [DEOXYDEHYDROPODOPHYLLOTOXIN]	–	0	18.8 (≈ 47.7 µM)	> 20	0	100	0	11.4 (≈ 28.9 µM)	11.6 (≈ 29.4 µM)	> 20	–	6.2 (≈ 15.7 µM)	> 20	> 20	> 20	> 5	16.7 (≈ 42.3 µM)	–	> 500	–
